High-throughput results: PubChem, several laboratories
Most compounds without a hit are left out; they make up all but 2.4% or so of the library.
H9c2 TAG inh: inhibitors of triacylglycerol accumulation, primary screen, cell-based, uHTS, fluorescence, H9c2 | inhibition, % at 12.5 µM | AID 651582, 2012 | H9c2 cells, Nile Red lipid (TAG) fluorescence; cells loaded with 200 µM oleic acid | hit rate 0.66% among 230,000;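 active = pattern-corrected inhibition of lipid staining of at least 50% with the nuclear-stain viability signal not falling by more than 50%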;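 also: 0% = DMSO wells and 100% = triacsin C control wells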
MC4R antagonist: MC4R antagonists of cAMP signaling, primary screen, cell-based, TR-FRET, antagonist arm of biased-ligand search. AID 540295, 2011. inhibition, % at 6.5 µM. MC4R-expressing cells, MTII-stimulated cAMP, LANCE TR-FRET. Melanocortin receptor 4 (Homo sapiens), P32245. hit rate 0.48% among 360,000;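 active = inhibition above its plate's cutoff, the mean of tested wells on that plate plus 3 SD, cut at about 29% in these data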;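 also: 0% = Melanotan II alone and 100% = Melanotan II plus saturating MCL0020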
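Material: U2OS-MC4R stable cell line | Reagent: Melanotan II challenge after compound preincubation | Doses: One concentration, 6.5 µM nominal | Incubation: 30-min compound preincubation, 1-h Melanotan II challenge, 1-h detection, room temperature | Signal: TR-FRET cAMP assay | Replicates: One well per compound, no replicates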
aDG glyco act: activators of alpha-DG glycosylation, primary screen, uHTS, Pro5-aDG cells, AlphaScreen | alpha-DG glycosylation AlphaScreen (IIH6); 0% Pro5, 100% B10-LARGE cell signal | activation, % at 10 µM | hit rate 0.22% among 360,000 | AID 624168, 2012;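 active = activation of at least 8% versus controls, or a plate z-score of at least 8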;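 also: Pro5 are CHO cells carrying HIG-tagged alpha-DG that lacks glycosylation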
MC4R barr agon: MC4R agonists recruiting beta-arrestin, primary screen, cell-based, luminescence, agonist arm of biased-ligand search | Melanocortin receptor 4 (Homo sapiens), P32245 | U2OS MC4R beta-arrestin complementation; percent of melanotan II response, DMSO zero | activation, % at 8.9 µM | hit rate 0.98% among 360,000;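 active = activation above a per-plate cutoff, the mean activation of sample wells on that plate plus 3 SD, cut at about 8% in these data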
NTR1 ag: agonists of human NTR1, primary screen, imaging, U2OS cells, beta-arrestin-GFP, high content | Neurotensin receptor type 1 (Homo sapiens), P30989 | NTR1-U2OS beta-arrestin-GFP spot imaging, agonist mode | activation, % at 20 µM | hit rate 0.17% among 330,000 | AID 493036, 2011;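 active = activation at or above 40% of the spot to cytoplasm intensity ratio, with at least 20 cells analyzed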;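 also: 0% = DMSO without peptide and 100% = 100 nM NTR1 peptide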
Target sequence (P30989 whole entry, looked up): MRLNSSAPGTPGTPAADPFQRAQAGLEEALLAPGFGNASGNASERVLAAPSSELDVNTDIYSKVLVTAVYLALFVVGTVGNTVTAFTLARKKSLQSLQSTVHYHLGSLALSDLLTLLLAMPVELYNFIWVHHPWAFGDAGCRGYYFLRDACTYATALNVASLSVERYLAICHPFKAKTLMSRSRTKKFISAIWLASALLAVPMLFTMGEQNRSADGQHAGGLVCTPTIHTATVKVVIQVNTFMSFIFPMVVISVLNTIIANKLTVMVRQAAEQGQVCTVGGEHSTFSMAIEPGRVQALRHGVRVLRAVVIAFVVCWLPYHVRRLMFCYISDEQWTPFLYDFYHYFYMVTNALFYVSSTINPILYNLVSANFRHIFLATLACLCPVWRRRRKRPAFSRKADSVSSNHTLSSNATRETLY
TbMetRS inhib: T. brucei MetRS inhibitors, primary screen, biochemical, luminescence. inhibition, % at 11.9 µM. methionyl-tRNA synthetase (Trypanosoma brucei brucei). hit rate 0.4% among 360,000. purified T. brucei MetRS, ATP depletion, Kinase-Glo luminescence;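 active = inhibition above a per-plate cutoff of the control wells' mean inhibition plus 3 SD, cut at about 5.5% in these data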;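 also: 0% = DMSO wells median and 100% = median of wells with control inhibitor compound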
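Test system: purified T. brucei MetRS enzyme. Also added: ATP, methionine and E. coli bulk tRNA substrates. Compound: 11.9 µM single point. Schedule: 15 min enzyme-compound preincubation, 2 h reaction, 10 min detection, 25 °C. Signal: luciferase luminescence of residual ATP, Kinase-Glo. Evaluation: percent inhibition versus plate control medians. Controls: DMSO wells, low control.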
cAMP nonselect: nonselective cAMP signaling inhibitors, parental cells, counter-screen for MC4R biased antagonist project, cell-based, TR-FRET, U2OS, forskolin, triplicate. shares compounds with MC4R antagonist. LANCE TR-FRET. inhibition, % at 6.5 µM. hit rate 26% among 1,600. AID 602193, 2012;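 active = mean inhibition over triplicates above the low-control well mean plus 3 SD, set per campaign, cut at about 13% in these data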;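 also: signal is single emission at 671 nm which falls as cellular cAMP rises; 0% = forskolin-stimulated wells and 100% = buffer without forskolin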
MC4R antag conf: MC4R cAMP antagonists, retest, confirmation, cell-based, TR-FRET; shares compounds with MC4R antagonist; MC4R-expressing cells, MTII-stimulated cAMP; inhibition, % at 6.5 µM; hit rate 27% among 1,600; AID 602195, 2012; in the data active = inhibition above about 29%;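 also: 0% = agonist stimulated wells alone and 100% = agonist stimulated wells plus saturating reference antagonist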
The depositor's hits bear a star; · = not tested or not shown.

SMILES | H9c2 TAG inh | MC4R antagonist | aDG glyco act | MC4R barr agon | NTR1 ag | TbMetRS inhib | cAMP nonselect | MC4R antag conf
CC(=O)Nc1cc(-c2ccc(C(=O)N3CCOCC3)cc2)cn2c(-c3cccc(C(F)(F)F)c3)cnc12 | 18.3 | 20.1 | -0.2 | 5.0 | · | -0.1 | · | ·
CC(=O)Nc1cc(-c2ccc(C(=O)N3CCOCC3)cc2)cn2c(-c3ccc(F)cc3)cnc12 | 9.4 | -0.6 | -0.4 | 6.7 | · | -0.1 | · | ·
COc1ccc(-c2noc(CCC(=O)NCCCN3CCN(c4ccc(F)cc4)CC3)n2)cc1 | · | -0.9 | 1.8 | -1.3 | -0.1 | -1.0 | · | ·
O=c1[nH]c(=S)[nH]cc1Oc1ccccc1 | -17.2 | 7.0 | -0.1 | -2.2 | · | -0.2 | · | ·
COc1ccc2[nH]c3c(=S)nc[nH]c3c2c1 | 4.9 | 37.8* | -0.4 | -1.7 | -0.6 | 0.1 | 4.5 | 12.7
Cc1cccc(C)c1NC(=O)CCCSc1nnc(N)s1 | 8.4 | 32.8* | 0.0 | 0.4 | -0.8 | -0.6 | -1.2 | -7.3
CCS(=O)(=O)N1Cc2cc(C(=O)N(C)C)nc(-c3cccc(-c4ccc(F)cc4)c3)c2[C@H]1CCO | · | · | 0.3 | · | · | -0.2 | · | ·
O=C(CSc1nnc(-c2ccc(Br)cc2)o1)Nc1cccc(C(=O)O)c1 | 6.4 | 13.9 | -0.1 | -1.3 | -0.2 | -0.3 | · | ·
CCOC(=O)c1sc(NC(=O)c2ccc(S(=O)(=O)N3CCCCCC3)cc2)nc1-c1ccccc1 | · | 32.4* | 0.2 | -0.9 | 4.1 | -0.1 | -5.6 | 0.4
CCC1=NN(S(=O)(=O)c2ccc(C)cc2)C(O)(C(F)(F)F)C1 (centres undefined) | -8.9 | 29.1* | -0.1 | 1.2 | -0.6 | 0.0 | -1.8 | -7.0
CCc1ccc2oc(C(=O)Nc3nonc3C)c(C)c2c1 | · | -3.4 | 0.0 | 1.7 | 0.2 | -0.7 | · | ·
COC(=O)c1cc(C(=O)NCc2ccccc2)c(=O)[nH]c1C | 6.2 | 30.3* | 0.0 | 0.0 | 0.0 | -0.3 | 2.8 | 7.4
CCOC(=O)CC1C(=O)NCCN1c1nc2ccc(C)cn2c(=O)c1/C=C1\SC(=S)N(CC(C)C)C1=O (centres undefined) | -56.4 | 21.0 | -0.2 | 0.0 | -1.8 | 0.3 | · | ·
CCc1nc2c(OCc3c(C)noc3C)cccn2c1N(C)C(=O)c1ccccc1F | -23.4 | -6.2 | -0.4 | -0.7 | · | 0.5 | · | ·
Cc1ccccc1-c1n[nH]c(=S)o1 | 4.9 | 41.8* | -0.2 | -1.5 | 2.6 | -0.7 | 24.8* | 47.1*
Cc1cc(NC(=O)CSc2nc3ccccc3cc2C#N)no1 | · | 50.7* | 0.0 | -0.4 | 0.0 | 0.1 | 7.0 | -0.4
CN(c1ccc(OCC(=O)OCC(=O)Nc2ccc(Br)cc2)cc1)S(=O)(=O)c1cccs1 | · | 29.4* | -0.3 | -0.8 | 1.3 | 0.4 | 9.8 | 30.6*
COc1ccc(-c2cnc(C(O)c3ccc(OC)c(F)c3)[nH]2)cc1 (centres undefined) | -2.0 | -0.5 | 0.1 | -0.7 | · | 0.0 | · | ·
Cc1ccccc1-c1nc(-c2ccc(Br)o2)no1 | · | 14.7 | -0.1 | 1.9 | 2.5 | 0.1 | · | ·
COc1ccc(N2CCN(c3n[nH]c(N)n3)CC2)cc1 | · | 35.2* | -0.1 | -2.0 | -0.1 | -0.2 | 0.4 | 10.1
